# ChEMBL document CHEMBL1127395, “Synthesis and antimicrobial activity of novel 3-[(aminopyrimidiniumyl)thio]methyl cephalosporins” (1994)
# Test system: Proteus vulgaris
# Experiment: In vitro minimum inhibitory concentration for Proteus vulgaris (ATCC-6059) by agar dilution method
# Type: functional
# Conditions: Proteus vulgaris; read-out: MIC
# Procedure, shortened: (§1)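 Two-fold serial dilutions of each compound dispersed in Mueller-Hinton agar; plates spot-inoculated with 2 μL of standard test strain at 10^7 CFU/mL, incubated 37 °C for 20 h; MIC read as lowest concentration inhibiting growth.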
row,Compound,MIC
1,CC(C)(O/N=C(\C(=O)NC1C(=O)N2C(C(=O)O)=C(CSc3nc(N)cc(N)n3)CSC12)c1cnc(N)s1)C(=O)O (stereo not drawn),0.031 µg/mL
2,Cc1c(N)nc(SCC2=C(C(=O)[O-])N3C(=O)C(NC(=O)/C(=N\OC(C)(C)C(=O)O)c4cnc(N)s4)C3SC2)[n+]2nc(C)n(C)c12 (stereo not drawn),0.13 µg/mL
3,C[n+]1cccnc1SCC1=C(C(=O)[O-])N2C(=O)C(NC(=O)/C(=N\OC(C)(C)C(=O)O)c3cnc(N)s3)C2SC1 (stereo not drawn),0.13 µg/mL
4,CC(C)(O/N=C(\C(=O)NC1C(=O)N2C(C(=O)[O-])=C(CSc3nc(N)c4c([n+]3N)CCC4)CSC12)c1cnc(N)s1)C(=O)O (stereo not drawn),0.06 µg/mL

# Test system: Escherichia coli
# Experiment: In vitro minimum inhibitory concentration for Escherichia coli (ATCC-10536) by agar dilution method
# Type: functional
# Conditions: Escherichia coli; read-out: MIC
# Procedure, shortened: as §1
row,Compound,MIC
1,CC(C)(O/N=C(\C(=O)NC1C(=O)N2C(C(=O)O)=C(CSc3nc(N)cc(N)n3)CSC12)c1cnc(N)s1)C(=O)O (stereo not drawn),0.25 µg/mL
2,Cc1c(N)nc(SCC2=C(C(=O)[O-])N3C(=O)C(NC(=O)/C(=N\OC(C)(C)C(=O)O)c4cnc(N)s4)C3SC2)[n+]2nc(C)n(C)c12 (stereo not drawn),0.25 µg/mL
3,C[n+]1cccnc1SCC1=C(C(=O)[O-])N2C(=O)C(NC(=O)/C(=N\OC(C)(C)C(=O)O)c3cnc(N)s3)C2SC1 (stereo not drawn),1 µg/mL
4,CC(C)(O/N=C(\C(=O)NC1C(=O)N2C(C(=O)[O-])=C(CSc3nc(N)c4c([n+]3N)CCC4)CSC12)c1cnc(N)s1)C(=O)O (stereo not drawn),0.06 µg/mL

# Test system: Staphylococcus epidermidis
# Experiment: In vitro minimum inhibitory concentration for Staphylococcus epidermidis (ATCC-12228) by agar dilution method
# Type: functional
# Conditions: Staphylococcus epidermidis; read-out: MIC
# Procedure, shortened: as §1
row,Compound,MIC
1,CC(C)(O/N=C(\C(=O)NC1C(=O)N2C(C(=O)O)=C(CSc3nc(N)cc(N)n3)CSC12)c1cnc(N)s1)C(=O)O (stereo not drawn),8 µg/mL
2,Cc1c(N)nc(SCC2=C(C(=O)[O-])N3C(=O)C(NC(=O)/C(=N\OC(C)(C)C(=O)O)c4cnc(N)s4)C3SC2)[n+]2nc(C)n(C)c12 (stereo not drawn),2 µg/mL
3,C[n+]1cccnc1SCC1=C(C(=O)[O-])N2C(=O)C(NC(=O)/C(=N\OC(C)(C)C(=O)O)c3cnc(N)s3)C2SC1 (stereo not drawn),64 µg/mL
4,CC(C)(O/N=C(\C(=O)NC1C(=O)N2C(C(=O)[O-])=C(CSc3nc(N)c4c([n+]3N)CCC4)CSC12)c1cnc(N)s1)C(=O)O (stereo not drawn),2 µg/mL

# Test system: Klebsiella aerogenes
# Experiment: In vitro minimum inhibitory concentration for Enterobacter aerogenes (ATCC-29751) by agar dilution method
# Type: functional
# Conditions: Klebsiella aerogenes; read-out: MIC
# Procedure, shortened: as §1
row,Compound,MIC
1,CC(C)(O/N=C(\C(=O)NC1C(=O)N2C(C(=O)O)=C(CSc3nc(N)cc(N)n3)CSC12)c1cnc(N)s1)C(=O)O (stereo not drawn),2 µg/mL
2,Cc1c(N)nc(SCC2=C(C(=O)[O-])N3C(=O)C(NC(=O)/C(=N\OC(C)(C)C(=O)O)c4cnc(N)s4)C3SC2)[n+]2nc(C)n(C)c12 (stereo not drawn),1 µg/mL
3,C[n+]1cccnc1SCC1=C(C(=O)[O-])N2C(=O)C(NC(=O)/C(=N\OC(C)(C)C(=O)O)c3cnc(N)s3)C2SC1 (stereo not drawn),16 µg/mL
4,CC(C)(O/N=C(\C(=O)NC1C(=O)N2C(C(=O)[O-])=C(CSc3nc(N)c4c([n+]3N)CCC4)CSC12)c1cnc(N)s1)C(=O)O (stereo not drawn),0.25 µg/mL

# Test system: Citrobacter freundii
# Experiment: In vitro minimum inhibitory concentration for Citrobacter freundii (ATCC-8090) by agar dilution method
# Type: functional
# Conditions: Citrobacter freundii; read-out: MIC
# Procedure, shortened: as §1
row,Compound,MIC
1,CC(C)(O/N=C(\C(=O)NC1C(=O)N2C(C(=O)O)=C(CSc3nc(N)cc(N)n3)CSC12)c1cnc(N)s1)C(=O)O (stereo not drawn),1 µg/mL
2,Cc1c(N)nc(SCC2=C(C(=O)[O-])N3C(=O)C(NC(=O)/C(=N\OC(C)(C)C(=O)O)c4cnc(N)s4)C3SC2)[n+]2nc(C)n(C)c12 (stereo not drawn),0.13 µg/mL
3,C[n+]1cccnc1SCC1=C(C(=O)[O-])N2C(=O)C(NC(=O)/C(=N\OC(C)(C)C(=O)O)c3cnc(N)s3)C2SC1 (stereo not drawn),8 µg/mL
4,CC(C)(O/N=C(\C(=O)NC1C(=O)N2C(C(=O)[O-])=C(CSc3nc(N)c4c([n+]3N)CCC4)CSC12)c1cnc(N)s1)C(=O)O (stereo not drawn),0.03 µg/mL

# Test system: Pseudomonas aeruginosa
# Experiment: In vitro minimum inhibitory concentration for Pseudomonas aeruginosa (ATCC 10145) by agar dilution method
# Type: functional
# Conditions: not given
# Procedure, shortened: as §1
row,Compound,MIC
1,CC(C)(O/N=C(\C(=O)NC1C(=O)N2C(C(=O)O)=C(CSc3nc(N)cc(N)n3)CSC12)c1cnc(N)s1)C(=O)O (stereo not drawn),4 µg/mL
2,Cc1c(N)nc(SCC2=C(C(=O)[O-])N3C(=O)C(NC(=O)/C(=N\OC(C)(C)C(=O)O)c4cnc(N)s4)C3SC2)[n+]2nc(C)n(C)c12 (stereo not drawn),8 µg/mL
3,C[n+]1cccnc1SCC1=C(C(=O)[O-])N2C(=O)C(NC(=O)/C(=N\OC(C)(C)C(=O)O)c3cnc(N)s3)C2SC1 (stereo not drawn),8 µg/mL
4,CC(C)(O/N=C(\C(=O)NC1C(=O)N2C(C(=O)[O-])=C(CSc3nc(N)c4c([n+]3N)CCC4)CSC12)c1cnc(N)s1)C(=O)O (stereo not drawn),2 µg/mL

# Test system: Pseudomonas aeruginosa
# Experiment: In vitro minimum inhibitory concentration for Pseudomonas aeruginosa (ATCC-27853) by agar dilution method
# Type: functional
# Conditions: Pseudomonas aeruginosa; read-out: MIC
# Procedure, shortened: as §1
row,Compound,MIC
1,CC(C)(O/N=C(\C(=O)NC1C(=O)N2C(C(=O)O)=C(CSc3nc(N)cc(N)n3)CSC12)c1cnc(N)s1)C(=O)O (stereo not drawn),2 µg/mL
2,Cc1c(N)nc(SCC2=C(C(=O)[O-])N3C(=O)C(NC(=O)/C(=N\OC(C)(C)C(=O)O)c4cnc(N)s4)C3SC2)[n+]2nc(C)n(C)c12 (stereo not drawn),4 µg/mL
3,C[n+]1cccnc1SCC1=C(C(=O)[O-])N2C(=O)C(NC(=O)/C(=N\OC(C)(C)C(=O)O)c3cnc(N)s3)C2SC1 (stereo not drawn),8 µg/mL
4,CC(C)(O/N=C(\C(=O)NC1C(=O)N2C(C(=O)[O-])=C(CSc3nc(N)c4c([n+]3N)CCC4)CSC12)c1cnc(N)s1)C(=O)O (stereo not drawn),2 µg/mL

# Test system: Klebsiella pneumoniae
# Experiment: In vitro minimum inhibitory concentration for Klebsiella pneumoniae (ATCC-10031) by agar dilution method
# Type: functional
# Conditions: Klebsiella pneumoniae; read-out: MIC
row,Compound,MIC
1,CC(C)(O/N=C(\C(=O)NC1C(=O)N2C(C(=O)O)=C(CSc3nc(N)cc(N)n3)CSC12)c1cnc(N)s1)C(=O)O (stereo not drawn),0.25 µg/mL
2,Cc1c(N)nc(SCC2=C(C(=O)[O-])N3C(=O)C(NC(=O)/C(=N\OC(C)(C)C(=O)O)c4cnc(N)s4)C3SC2)[n+]2nc(C)n(C)c12 (stereo not drawn),0.13 µg/mL
3,C[n+]1cccnc1SCC1=C(C(=O)[O-])N2C(=O)C(NC(=O)/C(=N\OC(C)(C)C(=O)O)c3cnc(N)s3)C2SC1 (stereo not drawn),0.5 µg/mL
4,CC(C)(O/N=C(\C(=O)NC1C(=O)N2C(C(=O)[O-])=C(CSc3nc(N)c4c([n+]3N)CCC4)CSC12)c1cnc(N)s1)C(=O)O (stereo not drawn),0.06 µg/mL

# Test system: Enterobacter cloacae
# Experiment: In vitro minimum inhibitory concentration for Enterobacter cloacae (ATCC-27508) by agar dilution method
# Type: functional
# Conditions: Enterobacter cloacae; read-out: MIC
# Procedure, shortened: as §1
row,Compound,MIC
1,CC(C)(O/N=C(\C(=O)NC1C(=O)N2C(C(=O)O)=C(CSc3nc(N)cc(N)n3)CSC12)c1cnc(N)s1)C(=O)O (stereo not drawn),0.25 µg/mL
2,Cc1c(N)nc(SCC2=C(C(=O)[O-])N3C(=O)C(NC(=O)/C(=N\OC(C)(C)C(=O)O)c4cnc(N)s4)C3SC2)[n+]2nc(C)n(C)c12 (stereo not drawn),0.03 µg/mL
3,C[n+]1cccnc1SCC1=C(C(=O)[O-])N2C(=O)C(NC(=O)/C(=N\OC(C)(C)C(=O)O)c3cnc(N)s3)C2SC1 (stereo not drawn),0.25 µg/mL
4,CC(C)(O/N=C(\C(=O)NC1C(=O)N2C(C(=O)[O-])=C(CSc3nc(N)c4c([n+]3N)CCC4)CSC12)c1cnc(N)s1)C(=O)O (stereo not drawn),0.02 µg/mL

# Test system: Staphylococcus aureus
# Experiment: In vitro minimum inhibitory concentration for Staphylococcus aureus (ATCC 6538p) by agar dilution method
# Type: functional
# Conditions: Staphylococcus aureus, ATCC 6538p; read-out: MIC
# Procedure, shortened: as §1
row,Compound,MIC
1,CC(C)(O/N=C(\C(=O)NC1C(=O)N2C(C(=O)O)=C(CSc3nc(N)cc(N)n3)CSC12)c1cnc(N)s1)C(=O)O (stereo not drawn),32 µg/mL
2,Cc1c(N)nc(SCC2=C(C(=O)[O-])N3C(=O)C(NC(=O)/C(=N\OC(C)(C)C(=O)O)c4cnc(N)s4)C3SC2)[n+]2nc(C)n(C)c12 (stereo not drawn),8 µg/mL
3,C[n+]1cccnc1SCC1=C(C(=O)[O-])N2C(=O)C(NC(=O)/C(=N\OC(C)(C)C(=O)O)c3cnc(N)s3)C2SC1 (stereo not drawn),128 µg/mL
4,CC(C)(O/N=C(\C(=O)NC1C(=O)N2C(C(=O)[O-])=C(CSc3nc(N)c4c([n+]3N)CCC4)CSC12)c1cnc(N)s1)C(=O)O (stereo not drawn),4 µg/mL

# Test system: Salmonella typhimurium
# Experiment: In vitro minimum inhibitory concentration for Salmonella Typhimurium (ATCC-14028) by agar dilution method
# Type: functional, Salmonella enterica subsp. enterica serovar Typhimurium
# Conditions: Salmonella enterica; read-out: MIC
# Procedure, shortened: as §1
row,Compound,MIC
1,CC(C)(O/N=C(\C(=O)NC1C(=O)N2C(C(=O)O)=C(CSc3nc(N)cc(N)n3)CSC12)c1cnc(N)s1)C(=O)O (stereo not drawn),0.5 µg/mL
2,Cc1c(N)nc(SCC2=C(C(=O)[O-])N3C(=O)C(NC(=O)/C(=N\OC(C)(C)C(=O)O)c4cnc(N)s4)C3SC2)[n+]2nc(C)n(C)c12 (stereo not drawn),0.25 µg/mL
3,C[n+]1cccnc1SCC1=C(C(=O)[O-])N2C(=O)C(NC(=O)/C(=N\OC(C)(C)C(=O)O)c3cnc(N)s3)C2SC1 (stereo not drawn),1 µg/mL
4,CC(C)(O/N=C(\C(=O)NC1C(=O)N2C(C(=O)[O-])=C(CSc3nc(N)c4c([n+]3N)CCC4)CSC12)c1cnc(N)s1)C(=O)O (stereo not drawn),0.13 µg/mL

# Test system: Serratia marcescens
# Experiment: In vitro minimum inhibitory concentration for Serratia marcescens (ATCC-27117) by agar dilution method
# Type: functional
# Conditions: Serratia marcescens; read-out: MIC
# Procedure, shortened: as §1
row,Compound,MIC
1,CC(C)(O/N=C(\C(=O)NC1C(=O)N2C(C(=O)O)=C(CSc3nc(N)cc(N)n3)CSC12)c1cnc(N)s1)C(=O)O (stereo not drawn),0.5 µg/mL
2,Cc1c(N)nc(SCC2=C(C(=O)[O-])N3C(=O)C(NC(=O)/C(=N\OC(C)(C)C(=O)O)c4cnc(N)s4)C3SC2)[n+]2nc(C)n(C)c12 (stereo not drawn),0.5 µg/mL
3,C[n+]1cccnc1SCC1=C(C(=O)[O-])N2C(=O)C(NC(=O)/C(=N\OC(C)(C)C(=O)O)c3cnc(N)s3)C2SC1 (stereo not drawn),2 µg/mL
4,CC(C)(O/N=C(\C(=O)NC1C(=O)N2C(C(=O)[O-])=C(CSc3nc(N)c4c([n+]3N)CCC4)CSC12)c1cnc(N)s1)C(=O)O (stereo not drawn),0.13 µg/mL
